An excerpt weighted towards active compounds, which were near 1.4% of everything screened.
Arrestin-AP2 inh – inhibitors of human beta-arrestin and AP2 interaction; FITC-arrestin peptide / GST-AP2 beads, flow cytometry; AP2 beta2 appendage carries R879A mutation; inhibition, % at 10 µM; 0.31% of 340,000 active;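 active = inhibition above a set limit, near 3 SD of compounds lacking own fluorescence, cut at about 54% in these data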
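System: GST-AP2 R879A bound to glutathione beads, E. coli-expressed. Also added: 50 nM FITC-arrestin peptide. Schedule: compound with beads 12 min RT, then probe 1 h RT. Signal: bead flow cytometry, FITC channel. Read-out basis: percent response.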
HTR5A inv ag – HTR5A inverse agonism, opioid heterodimer counter-screen | HTR5A cell line, luminescence | inhibition, % at 9.3 µM | 0.083% of 340,000 active | AID 504634; in the data active = inhibition mostly above about 23%, no sharp cut-off; inactive = mostly below about 18%
Target sequence (P47898 whole entry, looked up): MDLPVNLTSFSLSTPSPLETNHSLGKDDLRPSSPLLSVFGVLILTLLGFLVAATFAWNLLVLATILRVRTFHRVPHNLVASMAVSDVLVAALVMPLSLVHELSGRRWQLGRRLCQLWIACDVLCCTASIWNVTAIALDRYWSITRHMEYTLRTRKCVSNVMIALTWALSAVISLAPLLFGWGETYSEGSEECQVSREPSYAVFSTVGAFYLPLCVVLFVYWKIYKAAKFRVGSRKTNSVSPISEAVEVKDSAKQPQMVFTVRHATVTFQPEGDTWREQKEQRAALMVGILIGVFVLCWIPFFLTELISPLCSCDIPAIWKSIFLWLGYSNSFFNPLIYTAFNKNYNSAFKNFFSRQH
OPRM1-OPRD1 inv – inverse agonists of human mu-delta opioid receptor heterodimerization; P35372+P41143; 0.21% of 340,000 active; cell-based MOR-DOR heterodimer luminescence, inverse agonism; inhibition, % at 9.3 µM; AID 504357; in the data active = inhibition above about 22%, passing the limit was not always enough
HTR5A ag ctr – counter-screen for OPRM1-OPRD1 agonists: human HTR5A agonism; P47898; HTR5A agonist assay, luminescence, cell-based; activation, % at 9.3 µM; 0.61% of 340,000 active; AID 504692; in the data active = activation mostly above about 9.5%, no sharp cut-off; inactive = mostly below about 7.6%
MOR-DOR ag – agonists of human mu-delta opioid receptor heterodimerization; P35372+P41143; cells, OPRM1-OPRD1 heterodimerization, luminescence; activation, % at 9.3 µM; 0.3% of 340,000 active
DAGLB inh – blocks human DAGLB lipase activity. HEK293T DAGLB membrane lysate, EnzChek fluorogenic substrate. inhibition, % at 5.17 µM. 0.059% of 340,000 active. AID 504411; in the data active = inhibition above about 34%
OPRM1-D1 ag cf – OPRM1-OPRD1 heterodimer agonism, confirmation; shares compounds with MOR-DOR ag; cells, MOR-DOR heterodimerization, luminescence complementation; activation, % at 9.3 µM; 45% of 830 active
HTR5A ag ctr2 – counter-screen for OPRM1-OPRD1 agonists: human HTR5A agonism; activation, % at 9.3 µM; HTR5A agonist counterscreen, cell luminescence; 8% of 830 active; shares compounds with MOR-DOR ag; in the data active = activation above about 17%
A number is an active result; i = inactive; nt = no result shown; + = active, no number. Rule as the data show it, unless noted: active = activation above about 18%; inactive = the rest.

SMILES	Arrestin-AP2 inh	HTR5A inv ag	OPRM1-OPRD1 inv	HTR5A ag ctr	MOR-DOR ag	DAGLB inh	OPRM1-D1 ag cf	HTR5A ag ctr2
C=CCN1CC[C@@]2(C)c3cc(O)ccc3CC1[C@@H]2C	i	i	i	i	i	i	nt	nt
CN1CCCC(C(=O)c2ccc(Cl)cc2)C1 (configuration not stated)	i	i	i	i	20.6	i	i	i
C[C@H]1CCC[C@@H](O)CCC/C=C/c2cc(O)cc(O)c2C(=O)O1	i	i	i	i	i	i	nt	nt
C[C@@H]1O[C@@H](O[C@H]2C[C@@H](O)[C@]3(CO)[C@@H]4C(CC[C@]3(O)C2)[C@@]2(O)CC[C@H](C3COC(=O)C3)[C@@]2(C)C[C@H]4O)[C@H](O)[C@H](O)[C@H]1O (some centres not stated)	i	i	i	i	72.5	i	i	i
COCCCn1c(N)c(C(=O)OCCOC)c2nc3ccccc3nc21	i	i	i	i	i	i	nt	nt
Cc1nc2c(=O)n(C)c(=O)nc-2n(C)n1	i	i	i	i	20.2	i	21.9	i
CC1[C@H]2Cc3ccc(O)cc3[C@]1(C)CCN2C (some centres not stated)	i	i	i	i	44.5	i	41.6	i
CCOC(=O)C1(c2ccccc2)CCN(CCC(=O)Nc2ccc(OC)cc2)CC1	nt	nt	nt	nt	nt	i	nt	nt
CC(=O)O[C@H]1[C@H]2O[C@]23[C@@H]2CC[C@]4(O)C[C@@H](O)CC[C@]4(C)C2CC[C@]3(C)[C@H]1c1ccc(=O)oc1 (some centres not stated)	i	i	i	33.2	75.3	i	300.9	i
Clc1ccc(CSC(Cn2ccnc2)c2ccc(Cl)cc2Cl)cc1 (configuration not stated)	i	i	i	i	+	i	i	i
N=c1c[n+](CC23CC4CC(CC(C4)C2)C3)[n-]o1	i	i	i	i	23.7	i	35.9	i
CC(C)OC(=O)c1c(N)n(Cc2ccco2)c2nc3ccccc3nc12	i	i	i	i	i	i	nt	nt
C[C@]12CC[C@H]3C(CCC4(O)CC(O)CC[C@]34C=O)C1=CC[C@H]2c1ccc(=O)oc1 (some centres not stated)	i	i	i	23.3	67.1	i	32.7	23.4
CCOC(=O)c1c(/N=C/c2c(O)n(-c3ccc(F)cc3)c(=S)[nH]c2=O)sc2c1CCCC2	i	i	i	i	i	i	nt	nt
N#CC(Br)Br	i	i	i	i	i	i	nt	nt
Cc1ccc(-n2cc(CNC(C)Cc3cnccn3)c(-c3cccc(C)c3)n2)cc1 (configuration not stated)	i	i	i	i	42.0	i	i	i
CCC1CN(C)CCC1(OC(C)=O)c1ccccc1 (configuration not stated)	i	i	i	i	24.7	i	22.9	i
CCOC(=O)C1(c2ccccc2)CCN(CCC(=O)Nc2cccc(Br)c2)CC1	i	i	i	i	49.1	i	57.5	i
C[C@]12CC[C@H](O)C[C@H]1CC[C@@H]1[C@@H]2C[C@@H](O)[C@]2(C)[C@@H](C3=CC(=O)OC3)CC[C@]12O	i	i	i	34.0	69.5	i	40.4	29.9
COC1C(O)C(C)OC(OC2CCC3(C)C(CCC4C3C(O)CC3(C)C(C5=CC(=O)OC5)CCC43O)C2)C1O (configuration not stated)	i	i	i	31.2	85.3	i	28.4	i
CC(CC(C#N)(c1ccccc1)c1ccccc1)N1CCOCC1 (configuration not stated)	i	i	i	i	i	i	nt	nt
CC12CCC(O)CC1CCC1C2CCC2(C)C(C3=CC(=O)OC3)CCC12O (configuration not stated)	i	i	i	32.5	92.6	i	i	i
NNCc1ccccc1	i	i	i	i	i	i	nt	nt
CC12CC[C@H]3[C@@H](CCC4(O)C[C@H](O)CCC34/C=N/NC(=O)c3ccccc3[N+](=O)[O-])C1(O)CCC2C1=CC(=O)OC1 (some centres not stated)	i	i	i	10.6	21.4	i	i	i
CC(C)(O)/C=C/C(=O)C(C)(O)C1C(O)CC2(C)C3CC=C4C(C=C(O)C(=O)C4(C)C)C3(C)C(=O)CC12C (configuration not stated)	i	i	i	i	i	i	nt	nt
SMILES	Arrestin-AP2 inh	HTR5A inv ag	OPRM1-OPRD1 inv	HTR5A ag ctr	MOR-DOR ag	DAGLB inh	OPRM1-D1 ag cf	HTR5A ag ctr2
CC[N+]12CCC(CC1)C(=C(c1ccccc1)c1ccccc1)C2	i	i	i	i	i	i	nt	nt
CC1(O)CCC2C3CCC4=CC(=O)CCC4(C)C34OC4CC21C (configuration not stated)	i	i	i	i	i	i	nt	nt
CC12C=CC(=O)C=C1CCC1C2C(O)CC2(C)C1CCC2(C)O (configuration not stated)	i	i	i	i	i	i	nt	nt
COc1ccc2c(c1)NP(=S)(c1ccccc1)N2C (configuration not stated)	i	i	i	i	19	i	i	i
c1ccc(C(c2ccccc2)c2ccncc2)cc1	i	i	i	i	i	i	nt	nt
CC(=O)OC1CC(OC2C(O)CC(OC3C(O)CC(OC4CCC5(C)C(CCC6C5CC(O)C5(C)C(C7=CC(=O)OC7)CCC65O)C4)OC3C)OC2C)OC(C)C1OC1OC(CO)C(O)C(O)C1O (configuration not stated)	i	i	i	26.5	69.0	i	i	i
Cn1cc[n+](C)c1P(=S)(c1ccccc1)c1ccccc1	i	i	i	i	39.5	i	i	i
[Cl][Pt+2][Cl].[NH-]C1CCCCC1[NH-] (configuration not stated)	i	i	i	i	i	i	nt	nt
O=[N+]([O-])c1ccc(O)c([N+](=O)[O-])c1	i	i	i	i	i	i	nt	nt
O=C(NCC1=C(c2cccc3ccccc23)C[C@@H]2CC[C@H]1N2Cc1ccco1)c1ccc([N+](=O)[O-])cc1	nt	nt	nt	nt	nt	i	nt	nt

High-throughput results as filed in PubChem BioAssay.
